The values that follow come from PubChem BioAssay.

The source made the active and inactive calls.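 The calls were made as follows, unless noted: active = visually confirmed hit in the image check and inhibition above 20%; inconclusive = visually confirmed hit but inhibition not above 20%; inactive = no visual hit in the image check.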

Test [1] in a line: inhibitors of TNFa-induced NFkB p65 translocation, primary screen, imaging, HUVEC, MLSMR starter and 10KST1 sets (AID 438;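 active = inhibition above 20% together with a positive visual image hit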;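 also: compound added about 3h40 before a 20 min TNFalpha stimulation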;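 as to inhibition: signal is the nuclear over cytoplasmic p65 intensity ratio per well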). As to conditions: HUVEC TNFa-induced p65 nuclear translocation; cell count: measured here: nuclei count (cytotoxicity indicator), at 2.08 µM; inhibition: at 2 µM, stronger effect = higher value, 0% TNFa-plus-vehicle, 100% no-TNFa wells.
Test [2] can be described thus: reduction of polyQ htt aggregates in cells – imaging, exon1htt(103Q)mCFP cells, high-content imaging, primary screen (AID 483;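 active = visual image review flags a hit and inhibition of aggregation exceeds 20%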;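 also: compound exposure lasted 3 days before fixation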;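 as to nuclei count: percent of the per-plate median nuclei count of sample wells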). As to conditions: exon1htt(103Q)mCFP cell line, aggregate imaging, at 2 µM; inhibition of aggregation: stronger effect = higher value; nuclei count: measured here: cell count, toxicity.
Test [3] can be described thus: endothelial E-selectin expression blockers – imaging, HUVEC, immunofluorescence, MLSMR starter and 10KST1 sets, primary screen (AID 487).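 As to inhibition: signal is fraction of cell area covered by stained E-selectin grains.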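 As to nuclei count: 100% = median nuclei count of all wells on the same plate.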 To be noted: HUVEC TNFalpha-induced E-selectin immunofluorescence imaging, at 2 µM; inhibition: stronger effect = higher value; nuclei count: measured here: cell number, toxicity.
Test [4] deals with Voltage-gated potassium channel subunit beta-2 (Rattus norvegicus) (UniProt P62483). The test is described as follows: inhibitors of rat Kvbeta2 reductase activity – biochemical, NADPH fluorescence, primary screen (AID 622;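 active = fluorescence slope higher than the sample average by over 3 SD, cut at about -0.22 in these data, passing the limit was not always enough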;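 also: slope of raw intensity against log time taken from 70 to 1610 s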). As to conditions: recombinant KvBeta, 4-cyanobenzaldehyde reduction, at 10 µM, stronger effect = higher value.
Sequence of Voltage-gated potassium channel subunit beta-2 (Rattus norvegicus) (P62483 whole entry, looked up): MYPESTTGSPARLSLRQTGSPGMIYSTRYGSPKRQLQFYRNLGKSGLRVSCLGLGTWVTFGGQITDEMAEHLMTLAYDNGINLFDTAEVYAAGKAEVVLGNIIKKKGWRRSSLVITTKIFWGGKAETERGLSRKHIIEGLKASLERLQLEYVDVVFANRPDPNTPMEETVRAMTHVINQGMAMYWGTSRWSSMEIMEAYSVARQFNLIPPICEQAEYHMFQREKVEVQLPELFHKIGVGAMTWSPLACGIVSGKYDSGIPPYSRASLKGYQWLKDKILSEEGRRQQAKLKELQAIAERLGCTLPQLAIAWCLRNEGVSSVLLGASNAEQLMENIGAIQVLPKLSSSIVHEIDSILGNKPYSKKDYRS
The target is the same in test [5]. The test is described as follows: enhancers of rat Kvbeta2 NADPH turnover – biochemical, NADPH fluorescence, primary screen (AID 623;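 active = NADPH fluorescence slope more negative than the mean of all samples by about 3 SD, 99.7% confidence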;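 also: fluorescence intensity change per second fitted from 20 to 320 s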). To be noted: Recombinant KvBeta, NADPH fluorescence decrease slope, 10 min; at 10 µM; stronger effect = lower value.
The target in test [6] is Muscarinic acetylcholine receptor M4 (Homo sapiens) (UniProt P08173). The test can be described thus: M4-linked GIRK flux change, two-sided – cell-based, HEK293 M4/GIRK, thallium flux, BTC-AM, M4 allosteric agonist project, primary screen (AID 625;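 active = fluorescence slope after compound addition differing from the mean of all tested samples at 99.7% confidence, mostly higher but some lower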;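 also: thallium influx through GIRK channels coupled to M4 in HEK293 cells with BTC-AM dye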). As to conditions: at 10 µM, actives lie on both sides. The gist of the method:
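Material: M4/GIRK1/GIRK2 stable HEK293 cell line. Medium: pH 7.3 thallium assay buffer. Dosing: single compound concentration, 10 µM final. Schedule: 1 h dye loading, 2 min kinetic read. Measured by: kinetic fluorescence with BTC-AM dye. Read-out: post-addition slope, 15–24 s, of baseline-normalized fluorescence. Benchmarks: carbachol and DMSO controls.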

A short description of test [7]: blockers of RIG-like receptor reporter activation – cell-based, Sendai virus stimulus, luciferase, 10K MLSCN set, TLR/RLR signaling modifier project, primary screen (AID 602276;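 active = inhibition at or above 50% at 10 µM; inactive = inhibition below 50%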;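 also: firefly luciferase from ISG56 promoter only with Renilla not read in this screen; 0% = Sendai virus plus DMSO and 100% = medium plus DMSO without virus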). As to conditions: HEK293 RL24 IRF3 luciferase reporter, at 10 µM, stronger effect = higher value.
Test [8] can be described thus: TLR3 IRF3 reporter activation blockers – cell-based, poly I:C stimulus, luciferase, 10K MLSCN set, primary screen (AID 602277;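 active = inhibition of the reporter signal at or above 50%; inactive = inhibition below 50%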). As to conditions: HEK293-TLR3 RL24 IRF3 luciferase reporter, at 10 µM, stronger effect = higher value. For orientation: A reporter such as luciferase makes a cellular process visible.

Sequence of Muscarinic acetylcholine receptor M4 (Homo sapiens) (P08173 whole entry, looked up): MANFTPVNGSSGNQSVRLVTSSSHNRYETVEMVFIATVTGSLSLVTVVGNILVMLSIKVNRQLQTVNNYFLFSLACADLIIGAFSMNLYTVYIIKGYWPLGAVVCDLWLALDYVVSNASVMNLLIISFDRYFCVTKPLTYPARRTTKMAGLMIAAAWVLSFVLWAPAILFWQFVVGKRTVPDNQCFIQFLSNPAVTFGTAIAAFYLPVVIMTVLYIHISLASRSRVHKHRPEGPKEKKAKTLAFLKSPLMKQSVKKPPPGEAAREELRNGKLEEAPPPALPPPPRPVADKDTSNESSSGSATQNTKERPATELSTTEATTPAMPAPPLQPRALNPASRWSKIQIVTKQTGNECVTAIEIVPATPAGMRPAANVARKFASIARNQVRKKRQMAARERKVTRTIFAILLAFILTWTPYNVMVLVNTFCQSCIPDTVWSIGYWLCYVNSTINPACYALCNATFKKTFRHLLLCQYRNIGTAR

For orientation: inhibition means the drop in the measured response relative to a control, in per cent. Regarding `Cc1cc(O)c(C2(C(F)(F)F)NCCNC2=O)cc1C` (centres undefined), the cell count in test [1] was 560. Also, the inhibition in test [1] is 4.7% (inactive); in test [3], 63.7% (inactive); in test [7], 17.6% (inactive); in test [8], 29.3% (inactive). Moreover, the inhibition of aggregation in test [2] is 24.3% (inactive). The nuclei count stood at 84.5% in test [2] and 63.2% in test [3]. The fluorescence slope in test [4] was -0.576 (inactive); in test [6], 0.00721 (inactive). In test [5], the NADPH fluorescence slope was 1e-05 (inactive).
For the molecule `CC(C)C(=O)Nc1nnc(CCc2nnc(NC(=O)C(C)C)s2)s1`, in test [1], the cell count worked out at 793. For the same molecule, the inhibition in test [1] is -10.1% (inactive); in test [3] it was -80.3% (inactive); in test [7] it was 14.6% (inactive); in test [8], 19.9% (inactive). Besides, in test [2], the inhibition of aggregation is 9.8% (inactive). Also, the nuclei count in test [2] was determined as 89.2%; in test [3], 114%. The fluorescence slope in test [4] is -0.552 (inactive); in test [6], 0.00508 (inactive). In addition, the NADPH fluorescence slope in test [5] is 1.7e-05 (inactive).
`COc1cccc(CNC(=O)C2CCN(S(=O)(=O)c3ccc(F)cc3)CC2)c1`: in test [1], the cell count turned out to be 603. Moreover, the inhibition in test [1] was 9.6% (inactive); in test [3], -47.8% (inactive); in test [7], 19.5% (inactive); in test [8], 20.1% (inactive). Further, the inhibition of aggregation in test [2] was 5.3% (inactive). Besides, the figures for the nuclei count in test [2] and in test [3] were 103% and 123%, respectively. For the same molecule, the fluorescence slope in test [4] was -0.553 (inactive); in test [6] it was 0.00553 (inactive). Moreover, in test [5], the NADPH fluorescence slope is -5.5e-05 (inactive).
Take `CCn1c2ccccc2c2cc(NC(=O)Cc3ccc(S(=O)(=O)N4CCOCC4)s3)ccc21`: the cell count in test [1] came out at 343. Moreover, the inhibition in test [1] is -0.2% (inactive); in test [3], -10.9% (inactive); in test [7], 25.9% (inactive); in test [8], 26.4% (inactive). Besides, the inhibition of aggregation in test [2] was 29.4% (inactive). In addition, the nuclei count in test [2] is 115%; in test [3] it was 109%. The fluorescence slope in test [4] is -0.502 (inactive); in test [6], 0.00333 (inactive). Besides, the NADPH fluorescence slope in test [5] was 1e-05 (inactive).
As for `O=C(CSc1nc2ccc(Cl)cc2[nH]1)NCc1ccco1`, the cell count in test [1] was determined as 273. Besides, the inhibition in test [1] was 17.8% (inactive); in test [3], -3.9% (inactive); in test [7] it was 17.9% (inactive); in test [8] it was 20.8% (inactive). In addition, the inhibition of aggregation in test [2] was -10.2% (inactive). The nuclei count in test [2] and in test [3] was 109% each time. Further, the fluorescence slope in test [4] is -0.611 (inactive); in test [6] it was 0.00642 (inactive). Also, the NADPH fluorescence slope in test [5] was 1.5e-05 (inactive).
As for `COC(=O)c1nc2n(n1)C(c1ccc(OC)c(OC)c1)C(C(=O)OC1CCCCC1)=C(C)N2` (centres undefined), the cell count in test [1] is 603. Moreover, the inhibition in test [1] is -14.8% (inactive); in test [3], 26.7% (inactive); in test [7], 4.26% (inactive); in test [8] it was 12.6% (inactive). Moreover, the inhibition of aggregation in test [2] was -3.4% (inactive). The values for the nuclei count in test [2] and in test [3] were 99.2% and 89.6%, respectively. The fluorescence slope is -0.315 (inactive) in test [4] and 0.00696 (inactive) in test [6]. For the same molecule, the NADPH fluorescence slope in test [5] is -5.5e-05 (inactive).
As for `COc1cccc(C2C(C#N)=C(N)OC3=C2C(=O)CCC3)c1OC(=O)c1ccco1` (centres undefined), the cell count in test [1] is 384. For the same molecule, the inhibition is 4.7% (inactive) in test [1], 52.8% (inactive) in test [3], 12.4% (inactive) in test [7] and 10.4% (inactive) in test [8]. The inhibition of aggregation in test [2] is -12.3% (inactive). Further, the nuclei count in test [2] was determined as 103%; in test [3] it was 88.3%. The fluorescence slope in test [4] is -0.513 (inactive); in test [6], 0.00509 (inactive). In addition, the NADPH fluorescence slope in test [5] was -3.8e-05 (inactive).
Consider `CCOCCCNC(=O)c1ccc2c(c1)ncn2C1CCCC1`, for which the cell count in test [1] is 573. In addition, the inhibition in test [1] is -4.8% (inactive); in test [3], -12% (inactive); in test [7] it was -12.4% (inactive); in test [8] it was -122% (inactive). In test [2], the inhibition of aggregation is -5.5% (inactive). The nuclei count was determined as 100% in test [2] and 94.4% in test [3]. Moreover, the fluorescence slope was -0.495 (inactive) in test [4] and 0.00159 (inactive) in test [6]. Moreover, the NADPH fluorescence slope in test [5] was 4.4e-05 (inactive).
With `CC(C)(C)NC(=O)Nc1ccccc1C(N)=O`, in test [1], the cell count turned out to be 657. In addition, the inhibition was 1.6% (inactive) in test [1], -34.5% (inactive) in test [3], 3.23% (inactive) in test [7] and -20.8% (inactive) in test [8]. Besides, the inhibition of aggregation in test [2] was -14.8% (inactive). Besides, the values for the nuclei count in test [2] and in test [3] were 108% and 107%, respectively. The results for the fluorescence slope in test [4] and in test [6] were -0.539 (inactive) and 0.0058 (inactive), respectively. In test [5], the NADPH fluorescence slope is -8e-06 (inactive).
Consider `Cc1ccc(NC(=O)CSc2nnc(CSc3nc(C)cc(C)n3)n2Cc2ccco2)c(C)c1`, for which the cell count in test [1] came to 655. In addition, the inhibition in test [1] was 1.6% (inactive); in test [3], -23.6% (inactive); in test [7] it was -22% (inactive); in test [8] it was -4.45% (inactive). Moreover, the inhibition of aggregation in test [2] was 1.3% (inactive). For the same molecule, the nuclei count in test [2] worked out at 79.3%; in test [3] it was 108%. In addition, the fluorescence slope in test [4] was -0.454 (inactive); in test [6] it was 0.0102 (inactive). In test [5], the NADPH fluorescence slope was 5.9e-05 (inactive).
With `COc1ccc(CC(NC(C)=O)C(=O)NC2CCN(C(=O)Nc3ccc(C#N)cc3)CC2)cc1OC` (centres undefined), the cell count in test [1] is 312. For the same molecule, the inhibition in test [1] was -1.9% (inactive); in test [3] it was -29.9% (inactive); in test [7], 14.2% (inactive); in test [8], 14.3% (inactive). Besides, the inhibition of aggregation in test [2] was -14.4% (inactive). For the same molecule, the nuclei count in test [2] was determined as 102%; in test [3], 112%. In addition, the fluorescence slope is -0.415 (inactive) in test [4] and 0.00714 (inactive) in test [6]. For the same molecule, in test [5], the NADPH fluorescence slope is 8.5e-05 (inactive).
With `CCn1c(C(=O)N2CCCC(C(=O)O)C2)cc2sccc21` (centres undefined), in test [1], the cell count is 335. For the same molecule, the inhibition in test [1] is 26.3% (active); in test [3], -32.2% (inactive); in test [7], -2.79% (inactive); in test [8], -4.5% (inactive). The inhibition of aggregation in test [2] was -57.1% (inactive). The nuclei count in test [2] and in test [3] was 115% throughout. Also, the figures for the fluorescence slope in test [4] and in test [6] were -0.485 (inactive) and 0.00595 (inactive), respectively. Further, in test [5], the NADPH fluorescence slope was 8.2e-05 (inactive).
Regarding `COc1ccc(C(=O)NCCn2ccc3ccccc32)cc1`, in test [1], the cell count came to 238. Besides, the inhibition is 7.3% (inactive) in test [1], -36.9% (inactive) in test [3], 5.56% (inactive) in test [7] and -49.2% (inactive) in test [8]. In addition, the inhibition of aggregation in test [2] is 25.9% (inactive). In addition, the nuclei count in test [2] came out at 104%; in test [3], 95%. Besides, the values for the fluorescence slope in test [4] and in test [6] were -0.386 (inactive) and 0.008 (inactive), respectively. In test [5], the NADPH fluorescence slope was -5.6e-06 (inactive).
Regarding `CCC(Sc1ccc(C(=O)O)cc1)C(=O)O` (centres undefined), in test [1], the cell count worked out at 319. Further, the inhibition is -1.8% (inactive) in test [1], -40.5% (inactive) in test [3], 1.75% (inactive) in test [7] and 7.14% (inactive) in test [8]. Further, the inhibition of aggregation in test [2] was -13.8% (inactive). The nuclei count in test [2] came out at 110%; in test [3], 109%. Besides, the fluorescence slope is -0.566 (inactive) in test [4] and 0.0053 (inactive) in test [6]. Further, the NADPH fluorescence slope in test [5] was -2.4e-05 (inactive).
